Laboratory results published in ChEMBL document CHEMBL4689842, “EUbOPEN Chemogenomics Library wave 1” (2021).

Tested on: Fibroblast
Assay: Multiplex assay against human fibroblast
Assay type: toxicity, cell-based
In short: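 At seeding, live cells were stained with Hoechst33342, BioTracker Green Microtubule Cytoskeleton Dye, MitoTracker Red and Annexin V Alexa Fluor 680. After compound addition they were imaged on a CQ1 microscope at 37°C and 5% CO2, and CellPathfinder machine-learning gating sorted them into Hoechst high-intensity objects or normal cells, with normal cells further split into healthy, pyknosed or fragmented nuclei and pyknosed cells into mitotic or apoptotic. Tubulin, mitochondrial-mass and membrane-permeability phenotypes are given as per cents of cells with healthy nuclei.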

[1] = 12 h, 1 µM, compound concentration 1 uM, replicate 1
[2] = 12 h, 1 µM, compound concentration 1 uM, replicate 2
[3] = 12 h, 10 µM, compound concentration 10 uM, replicate 1
[4] = 12 h, 10 µM, compound concentration 10 uM, replicate 2
[5] = 24 h, 1 µM, compound concentration 1 uM, replicate 1
[6] = 24 h, 1 µM, compound concentration 1 uM, replicate 2
[7] = 24 h, 10 µM, compound concentration 10 uM, replicate 1
[8] = 24 h, 10 µM, compound concentration 10 uM, replicate 2
[9] = 48 h, 1 µM, compound concentration 1 uM, replicate 1
[10] = 48 h, 1 µM, compound concentration 1 uM, replicate 2
[11] = 48 h, 10 µM, compound concentration 10 uM, replicate 1
[12] = 48 h, 10 µM, compound concentration 10 uM, replicate 2

## CC(C)(O)CNc1ncc(-c2ccnc(Nc3ccnc(Cl)c3)n2)c(CC2CC2)n1
[1]
  Population Apoptotic (%): 59%
  Population Fragmented Nuclei (%): 27%
  Population Healthy Nuclei (%): 46%
  Population Hoechst High Intensity Objects (%): 14%
  Population Membrane Permeable-Phenotype (%): 35%
  Population Mitochondria Different-Phenotype (%): 6%
  Population Mitotic Cells (%): 40%
  Population Normal (%): 85%
  Population Pyknosed Nuclei (%): 25%
  Population Tubulin-Different-Phenotype (%): 54%
  Total Cell Count: 121
[2]
  Population Apoptotic (%): 9%
  Population Fragmented Nuclei (%): 9%
  Population Healthy Nuclei (%): 78%
  Population Hoechst High Intensity Objects (%): 5%
  Population Membrane Permeable-Phenotype (%): 5%
  Population Mitochondria Different-Phenotype (%): 17%
  Population Mitotic Cells (%): 90%
  Population Normal (%): 94%
  Population Pyknosed Nuclei (%): 12%
  Population Tubulin-Different-Phenotype (%): 14%
  Total Cell Count: 97
[3]
  Population Apoptotic (%): 58%
  Population Fragmented Nuclei (%): 32%
  Population Healthy Nuclei (%): 24%
  Population Hoechst High Intensity Objects (%): 7%
  Population Membrane Permeable-Phenotype (%): 18%
  Population Mitochondria Different-Phenotype (%): 45%
  Population Mitotic Cells (%): 41%
  Population Normal (%): 92%
  Population Pyknosed Nuclei (%): 43%
  Population Tubulin-Different-Phenotype (%): 90%
  Total Cell Count: 97
[4]
  Population Apoptotic (%): 15%
  Population Fragmented Nuclei (%): 10%
  Population Healthy Nuclei (%): 64%
  Population Membrane Permeable-Phenotype (%): 28%
  Population Mitochondria Different-Phenotype (%): 96%
  Population Mitotic Cells (%): 84%
  Population Pyknosed Nuclei (%): 26%
  Population Tubulin-Different-Phenotype (%): 100%
  Total Cell Count: 93
[5]
  Population Apoptotic (%): 53%
  Population Fragmented Nuclei (%): 35%
  Population Healthy Nuclei (%): 51%
  Population Hoechst High Intensity Objects (%): 10%
  Population Membrane Permeable-Phenotype (%): 31%
  Population Mitochondria Different-Phenotype (%): 0%
  Population Mitotic Cells (%): 46%
  Population Normal (%): 90%
  Population Pyknosed Nuclei (%): 12%
  Population Tubulin-Different-Phenotype (%): 53%
  Total Cell Count: 130
[6]
  Population Apoptotic (%): 20%
  Population Fragmented Nuclei (%): 11%
  Population Healthy Nuclei (%): 74%
  Population Hoechst High Intensity Objects (%): 4%
  Population Membrane Permeable-Phenotype (%): 10%
  Population Mitochondria Different-Phenotype (%): 20%
  Population Mitotic Cells (%): 80%
  Population Normal (%): 95%
  Population Pyknosed Nuclei (%): 15%
  Population Tubulin-Different-Phenotype (%): 16%
  Total Cell Count: 136
[7]
  Population Apoptotic (%): 63%
  Population Fragmented Nuclei (%): 20%
  Population Healthy Nuclei (%): 32%
  Population Hoechst High Intensity Objects (%): 8%
  Population Membrane Permeable-Phenotype (%): 28%
  Population Mitochondria Different-Phenotype (%): 60%
  Population Mitotic Cells (%): 36%
  Population Normal (%): 91%
  Population Pyknosed Nuclei (%): 47%
  Population Tubulin-Different-Phenotype (%): 89%
  Total Cell Count: 95
[8]
  Population Apoptotic (%): 47%
  Population Fragmented Nuclei (%): 14%
  Population Healthy Nuclei (%): 40%
  Population Hoechst High Intensity Objects (%): 14%
  Population Membrane Permeable-Phenotype (%): 47%
  Population Mitochondria Different-Phenotype (%): 89%
  Population Mitotic Cells (%): 52%
  Population Normal (%): 85%
  Population Pyknosed Nuclei (%): 44%
  Population Tubulin-Different-Phenotype (%): 100%
  Total Cell Count: 105
[9]
  Population Apoptotic (%): 100%
  Population Fragmented Nuclei (%): 51%
  Population Healthy Nuclei (%): 46%
  Population Hoechst High Intensity Objects (%): 18%
  Population Membrane Permeable-Phenotype (%): 27%
  Population Mitochondria Different-Phenotype (%): 3%
  Population Mitotic Cells (%): 0%
  Population Normal (%): 81%
  Population Tubulin-Different-Phenotype (%): 24%
  Total Cell Count: 143
[10]
  Population Apoptotic (%): 50%
  Population Fragmented Nuclei (%): 18%
  Population Healthy Nuclei (%): 78%
  Population Hoechst High Intensity Objects (%): 10%
  Population Membrane Permeable-Phenotype (%): 22%
  Population Mitochondria Different-Phenotype (%): 1%
  Population Mitotic Cells (%): 50%
  Population Normal (%): 89%
  Population Pyknosed Nuclei (%): 2%
  Population Tubulin-Different-Phenotype (%): 40%
  Total Cell Count: 84
[11]
  Population Apoptotic (%): 54%
  Population Fragmented Nuclei (%): 49%
  Population Healthy Nuclei (%): 29%
  Population Hoechst High Intensity Objects (%): 15%
  Population Membrane Permeable-Phenotype (%): 12%
  Population Mitochondria Different-Phenotype (%): 41%
  Population Mitotic Cells (%): 45%
  Population Normal (%): 84%
  Population Pyknosed Nuclei (%): 21%
  Population Tubulin-Different-Phenotype (%): 93%
  Total Cell Count: 123
[12]
  Population Apoptotic (%): 29%
  Population Fragmented Nuclei (%): 23%
  Population Healthy Nuclei (%): 58%
  Population Hoechst High Intensity Objects (%): 9%
  Population Membrane Permeable-Phenotype (%): 7%
  Population Mitochondria Different-Phenotype (%): 51%
  Population Mitotic Cells (%): 70%
  Population Normal (%): 90%
  Population Pyknosed Nuclei (%): 17%
  Population Tubulin-Different-Phenotype (%): 96%
  Total Cell Count: 106
